Assay [1] deals with T1, Sirt2_56-356 (Homo sapiens, UniProt Q8IXJ6).
T1 sequence (Q8IXJ6 56-356): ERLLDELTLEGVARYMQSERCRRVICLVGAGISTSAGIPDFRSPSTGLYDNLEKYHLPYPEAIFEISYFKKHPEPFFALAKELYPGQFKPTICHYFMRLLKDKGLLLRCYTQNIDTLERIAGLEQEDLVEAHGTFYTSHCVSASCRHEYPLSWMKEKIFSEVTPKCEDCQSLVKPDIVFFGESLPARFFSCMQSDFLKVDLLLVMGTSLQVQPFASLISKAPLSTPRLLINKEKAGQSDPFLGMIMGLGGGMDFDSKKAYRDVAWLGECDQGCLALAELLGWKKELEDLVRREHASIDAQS
As to the kind of experiment: Fluorescence polarization assay. It is filed as binding.

Assay [2] addresses human recombinant HDAC1 (Homo sapiens, UniProt Q13547). Description: HDAC1 activity assay. It counts as biochemical. An outline of the steps: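 Enzyme was incubated with serially diluted test compound in DMSO and ZMAL (added from a 126 μM solution) for 90 min at 37 °C. Stop solution (33 μM trichostatin A, 6 mg/mL trypsin) was added, followed by 30 min at 37 °C. Fluorescence read at Ex 390 / Em 460 nm.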

For assay [3], the system named is α-tubulin acetylation in PC-3M-luc cells. As to the kind of experiment: Acetylation levels of α-tubulin by immunofluorescence. To be noted: 20 μM, 5 hours. It is filed as cell-based, human. An outline of the steps:
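PC-3M-luc cells were plated at 20 000 per well, incubated overnight at 37 °C and 5% CO2, then exposed to 20 μM test compound for 5 h. They were fixed in 4% PFA for 8–10 min at RT and extracted with PBS/0.1% Triton X-100. Blocking used PBS/0.1% Triton/5% FCS. […] Read-out was immunofluorescence microscopy.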

In assay [4] the target is T2, Sirt3_118-395 (Homo sapiens, UniProt Q9NTG7).
T2 sequence (Q9NTG7 118-395): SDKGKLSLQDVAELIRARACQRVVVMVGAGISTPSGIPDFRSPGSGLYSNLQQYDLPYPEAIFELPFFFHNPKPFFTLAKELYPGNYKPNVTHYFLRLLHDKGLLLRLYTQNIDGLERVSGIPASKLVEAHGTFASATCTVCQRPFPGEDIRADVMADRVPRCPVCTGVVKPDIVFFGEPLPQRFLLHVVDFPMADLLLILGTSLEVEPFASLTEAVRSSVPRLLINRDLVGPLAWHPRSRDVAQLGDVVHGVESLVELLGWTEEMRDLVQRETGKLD
Description: Sirtuin deacetylation activity assay. It counts as biochemical.

Assay [5] relates to HEK293T cells. Description: Cell viability assay. To be noted: Homo sapiens, HEK-293T. It is filed as cell-based. An outline of the steps:
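MTS/PMS (20:1) viability assay. Cells were seeded at 2000 per well with test compound or vehicle (0.5% DMSO final) and incubated 72 or 120 h at 37 °C, 5% CO2. Absorbance was read 2–4 h after reagent addition. Media: HEK293T in DMEM with 10% FBS, 2 mM glutamine and 1% pen-strep; HGC-27 in DMEM:Ham's 12 (1:1) with 5% FCS.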

In assay [6] the target is T1, Sirt2_56-356. As to the kind of experiment: Sirtuin deacetylation activity assay. It counts as biochemical. As to conditions: In vitro Sirt2 activity assay IC50, Table 2.

Some results are limits rather than exact numbers.

human recombinant HDAC1, sequence (Q13547 whole entry): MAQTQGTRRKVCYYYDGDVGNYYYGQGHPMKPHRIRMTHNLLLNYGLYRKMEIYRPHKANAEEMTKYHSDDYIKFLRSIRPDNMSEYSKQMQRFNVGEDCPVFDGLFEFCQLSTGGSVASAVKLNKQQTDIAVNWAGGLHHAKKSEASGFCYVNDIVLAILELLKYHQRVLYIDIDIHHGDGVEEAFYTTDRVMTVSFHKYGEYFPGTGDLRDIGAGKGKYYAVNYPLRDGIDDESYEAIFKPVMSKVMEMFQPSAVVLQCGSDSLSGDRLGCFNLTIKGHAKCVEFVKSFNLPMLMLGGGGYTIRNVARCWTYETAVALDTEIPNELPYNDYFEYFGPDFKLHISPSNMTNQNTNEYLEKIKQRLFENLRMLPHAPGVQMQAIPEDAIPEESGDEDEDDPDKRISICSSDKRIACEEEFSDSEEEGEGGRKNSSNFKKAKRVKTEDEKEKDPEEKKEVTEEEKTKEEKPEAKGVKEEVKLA

Regarding `Cc1cc(C)nc(SCC(=O)Nc2ncc(Cc3cccc(OCc4cn(Cc5ccc(OCCN6CCOCC6)cc5)nn4)c3)s2)n1` [Compound 12], the IC50 (as a rule, the midpoint of a concentration-inhibition curve) in assay [1] is 0.07 ± 0.02 µM; in assay [2] it was more than 100 µM; in assay [4] it was more than 100 µM; in assay [6] it was 0.12 ± 0.01 µM. Further, the “acetylation levels of α-tubulin” value in assay [3] is “elevated”. The GI50 (commonly the concentration at which growth is held to half of that of the control) in assay [5] stood at 7.7 ± 0.71 µM.

(Values after article PMC8985159 (RSC Chemical Biology, 2022).)
